{"data": "Results collected from several papers", "note": "Lines come from different studies, so protocols differ."}
{"SMILES": "COc1ccnc(CNC(=O)c2cn(Cc3ccc(Cn4ccccc4=O)cc3)nc2C(F)(F)F)c1F", "test system": "male beagle dog, plasma", "setting": "intravenous, 1 mg/kg", "quantity": "Vd", "value": "< 1 L"}
{"SMILES": "CN1CCC(c2ccccc2CC(C)(C)Nc2nc(N3CCOCC3)nc(-n3c(C(F)F)nc4ccccc43)n2)CC1", "test system": "dog, plasma", "setting": "intravenous, 2 mg/kg, single dose", "quantity": "Vd", "value": "9.7 L/kg"}
{"SMILES": "O=C(NCCN1CCCC1)c1cc(-c2ccc(CN3CCOCC3)cc2)nc2ccc(F)cc12", "test system": "male beagle dog, blood", "setting": "intravenous, 1 mg/kg", "quantity": "Vd", "value": "30 L/kg"}
{"SMILES": "C=CC(=O)Nc1cc(Nc2nccc(Nc3cc(Cl)c(F)cc3C(C)(C)O)n2)c(OC)cc1N1CC[C@@H](N(C)C)C1", "test system": "beagle dog, plasma", "setting": "intravenous, 1 mg/kg", "quantity": "Vd", "value": "29.5 L/kg"}
{"SMILES": "CC[C@@H]1CN(C(=O)NCC(F)(F)F)C[C@@H]1c1cnc2cnc3[nH]ccc3n12", "test system": "beagle dog, plasma", "setting": "oral, 1 mg/kg, single dose", "quantity": "Vd/F", "value": "29.1 L/kg"}
{"SMILES": "COCc1nn(Cc2ccc(Cn3ccccc3=O)cc2)cc1C(=O)NCc1nccc(OC)c1F", "test system": "male beagle dog, plasma", "setting": "intravenous, 1 mg/kg", "quantity": "Vd", "value": "< 1 L"}
{"SMILES": "CCn1c(=O)c(-c2cc(NC(=O)Nc3ccccc3)c(F)cc2Br)cc2cnc(NC)cc21", "test system": "beagle dog, plasma", "setting": "oral, 5 mg/kg, single dose", "quantity": "Vd/F", "value": "12.7 L/kg"}
{"SMILES": "Oc1c(-n2ccnn2)cnn1-c1cc(N2CCOCC2)ncn1", "test system": "female dog, plasma", "setting": "intravenous, 3 mg/kg", "quantity": "Vd", "value": "0.78 L/kg"}
{"SMILES": "Cc1nnc2sc(C(=O)NCc3ccc(-c4cccnc4F)cc3)c(N)c2c1C", "test system": "dog, plasma", "setting": "intravenous", "quantity": "Vd", "value": "0.7 L/kg"}
